A selection: hits, their analogues and other compounds. The true share with any hit is near 3.4%.
VIM-2 inhibitor: VIM-2 metallo-beta-lactamase inhibitors, primary screen, biochemical, epi-absorbance readout, Pseudomonas aeruginosa enzyme; inhibition, % at 5.6 µM; AID 1527, 2009; 290,000 tested, 0.89% active; purified VIM-2, nitrocefin hydrolysis, epi-absorbance fluorescence;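 active = inhibition above the mean of all tested compounds plus 3 SD, cutoff set per screening run, cut at about 7.5% in these data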;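 note: red hydrolysis product quenches plate fluorescence so inhibitors raise well fluorescence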
IMP-1 inhibitor: IMP-1 metallo-beta-lactamase inhibitors, primary screen, biochemical, epi-absorbance readout, Pseudomonas aeruginosa enzyme; purified IMP-1, nitrocefin hydrolysis, epi-absorbance fluorescence; inhibition, % at 5.6 µM; 290,000 tested, 0.45% active;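 active = inhibition above the mean plus 3 SD of all compounds in the same screening run, cut at about 4.5% in these data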
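assay system = purified recombinant IMP-1 metallo-beta-lactamase enzyme | schedule = 15 min preincubation plus 25 min reaction at 25 °C | signal = Epi-absorbance fluorescence, 480 nm excitation, 530 nm emission | read-out basis = percent inhibition from optical density relative to buffer-blank wells | controls = IMP-1 with DMSO as 0%, enzyme-free DMSO as 100%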
CHT PAM: CHT positive allosteric modulators, primary screen, cell-based, membrane potential dye, choline EC20. B-score at 10 µM. 310,000 tested, 0.49% active. AID 488977, 2010. CHT-expressing cells; active compounds read high; LV-AA mutant CHT in HEK293 cells;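 active = initial fluorescence not abnormally high and integrated response B-score, plate-corrected, over 3 SD above library mean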
CHT inh: inhibitors of human choline transporter CHT. 310,000 tested, 0.86% active. CHT-expressing cells, membrane potential dye, choline response; active compounds read low. High affinity choline transporter 1 (Homo sapiens), Q9GZV3. B-score at 10 µM;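 active = B-score over 3 SD under the library average, and starting fluorescence ratio not unusually high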;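 note: choline stimulus applied at its EC90 after an EC20 pre-addition; B-score computed on integrated fluorescence ratio after choline addition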
TMEM16A act: TMEM16A chloride channel activators or potentiators, primary screen, cell-based, HTS | Anoctamin-1 (Mus musculus), Q8BHY3 | AID 623877, 2012 | B-score at 10 µM | HEK293 TMEM16A/YFP-H148Q/I152L, iodide quench fluorescence; active compounds read low | 340,000 tested, 0.3% active;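 active = fluorescence-ratio B-score plate-corrected deviation score at least 3 library SD below zero, with starting fluorescence score within 5 deviations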;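 note: channel opened by trigger with iodide after compound preincubation; score built on the fluorescence ratio of max minus min over baseline; more negative score means more quench and so TMEM16A activation or potentiation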
Target sequence (Q8BHY3 whole entry, looked up): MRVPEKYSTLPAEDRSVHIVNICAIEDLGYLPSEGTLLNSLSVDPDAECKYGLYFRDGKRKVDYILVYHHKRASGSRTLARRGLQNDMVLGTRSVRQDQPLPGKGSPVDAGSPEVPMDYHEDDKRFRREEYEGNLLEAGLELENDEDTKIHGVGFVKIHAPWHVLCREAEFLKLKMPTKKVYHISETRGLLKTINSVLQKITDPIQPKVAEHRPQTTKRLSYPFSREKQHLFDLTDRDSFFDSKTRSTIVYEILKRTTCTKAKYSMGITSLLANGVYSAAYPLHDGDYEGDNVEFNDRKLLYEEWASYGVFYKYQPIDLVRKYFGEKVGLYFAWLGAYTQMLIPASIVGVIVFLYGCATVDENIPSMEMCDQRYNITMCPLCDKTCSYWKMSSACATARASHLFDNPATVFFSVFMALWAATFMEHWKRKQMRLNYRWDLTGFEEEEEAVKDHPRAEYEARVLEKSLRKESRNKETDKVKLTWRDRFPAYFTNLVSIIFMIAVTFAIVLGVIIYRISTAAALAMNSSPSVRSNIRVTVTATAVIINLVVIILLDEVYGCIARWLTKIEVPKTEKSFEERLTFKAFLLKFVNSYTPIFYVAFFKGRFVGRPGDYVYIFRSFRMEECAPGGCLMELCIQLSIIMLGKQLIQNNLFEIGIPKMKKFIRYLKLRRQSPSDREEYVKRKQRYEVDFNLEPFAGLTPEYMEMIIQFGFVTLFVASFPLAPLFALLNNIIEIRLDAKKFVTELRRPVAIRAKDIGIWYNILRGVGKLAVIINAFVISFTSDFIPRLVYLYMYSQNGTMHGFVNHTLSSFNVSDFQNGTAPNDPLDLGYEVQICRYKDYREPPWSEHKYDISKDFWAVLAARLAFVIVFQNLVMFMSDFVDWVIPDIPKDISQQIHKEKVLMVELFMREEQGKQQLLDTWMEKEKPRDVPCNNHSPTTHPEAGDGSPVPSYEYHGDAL
ANO1 block: TMEM16A chloride channel inhibitors, primary screen, cell-based, HTS; Anoctamin-1 (Mus musculus), Q8BHY3; HEK293 TMEM16A/YFP iodide influx fluorescence, ionomycin; normalized B-score (activity score, 25-100; higher = stronger inhibition) at 10 µM; 310,000 tested, 1.2% active;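 active = ratio plate-corrected score three or more library SD toward inhibition, starting fluorescence score within five deviations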;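 note: score derived from kinetic fluorescence span divided by baseline fluorescence per well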
TMEM16A reconf: TMEM16A chloride channel inhibitors, confirmation, cell-based, re-confirmation; shares compounds with ANO1 block; HEK293 TMEM16A/YFP-H148Q, iodide quench fluorescence; ionomycin added to raise cell calcium; inhibition, % at 10 µM; 2,300 tested, 39% active;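 active = mean duplicate percent inhibition, scaled so buffer wells are 0 and the reference blocker 100, over three buffer SD above buffer mean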
TMEM16A Ca cntr: calcium mobilization in TMEM16A/YFP HEK293 cells, confirmation, counter-screen for TMEM16A inhibitor project | shares compounds with ANO1 block | Fluo4 calcium mobilization | calcium response (% of ionomycin), % at 10 µM | 2,300 tested, 2% active;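 active = duplicate-averaged calcium signal over 20% of the ionomycin maximum, relative to buffer baseline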;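 note: each well's signal is peak minus trough fluorescence divided by its pre-addition baseline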
YFP-HEK293 quench: iodide YFP quench changes in parental YFP-HEK293, counter-screen for TMEM16A inhibitor project, cell-based | YFP ratio F(max-min)/F0 at 10 µM | ionomycin | 2,300 tested, under 10 active | shares compounds with ANO1 block;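 active = yellow fluorescent protein signal ratio exceeding the buffer control mean by over 5 SD of those controls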;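 note: ratio is mean of duplicate wells from kinetic YFP trace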
ClC-1 inh: ClC-1 chloride channel inhibition, selectivity assay for TMEM16A inhibitor project, cell-based, voltage-dependent ClC-1. CHO ClC-1-YFP, iodide influx fluorescence quench; iodide control reads 0, buffer control 100. 2,300 tested, under 10 active. ratio percent, % at 10 µM. shares compounds with ANO1 block;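 active = duplicate-mean ratio percent above the mean of iodide-only control wells, which defines zero, plus 5 of their SD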;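 note: higher percent means stronger block of ClC-1 iodide influx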
Large screens that a line does not name were inactive (follow-up assays come after a bar, where shown).

C[C@H](CO)N1C[C@H](C)[C@@H](CN(C)S(=O)(=O)c2ccccc2)Oc2ccc(NC(=O)CCN3CCOCC3)cc2C1=O	none (no result: VIM-2 inhibitor, IMP-1 inhibitor, CHT PAM, CHT inh, ANO1 block)
CCCOc1ccccc1Cn1c(=O)oc2ccc(C)cc21	ANO1 block 100 | TMEM16A reconf inactive | TMEM16A Ca cntr inactive | YFP-HEK293 quench inactive | ClC-1 inh inactive
CN(C)S(=O)(=O)c1cccc(C(=O)Nc2ccccc2C(=O)NC2CC2)c1	none (no result: VIM-2 inhibitor, IMP-1 inhibitor, CHT PAM, CHT inh, ANO1 block)
CC1CC(C)CN(CCCNC(=O)c2ccc3nc(N4CCCCC4)sc3c2)C1 (configuration not stated)	ANO1 block 100 | TMEM16A reconf inactive | TMEM16A Ca cntr inactive | YFP-HEK293 quench inactive | ClC-1 inh inactive
Fc1ccccc1NC(=S)Nc1ccc(CN2CCOCC2)cc1	none
N#Cc1ccccc1CSCCNC(=O)Cc1c(F)cccc1Cl	none
CCOC(=O)c1cnc2ccc(OC)cc2c1Nc1ccc2c(c1)OCCO2	ANO1 block 100 | TMEM16A reconf inactive | TMEM16A Ca cntr inactive | YFP-HEK293 quench inactive | ClC-1 inh inactive
COC(=O)c1cc(CSc2nc3ccccc3c(=O)n2C)oc1C	ANO1 block 100 | TMEM16A reconf 34% | TMEM16A Ca cntr inactive | YFP-HEK293 quench inactive | ClC-1 inh inactive
CC(C)n1c(-c2ccc(C(C)(C)C)cc2)n[nH]c1=S	ANO1 block 100 | TMEM16A reconf inactive | TMEM16A Ca cntr inactive | YFP-HEK293 quench inactive | ClC-1 inh inactive
Cc1c(C)n(CC(O)CN2CCCCC2)c2ccccc12 (configuration not stated)	none
Cc1ccccc1NC(=O)C1CCCN1S(=O)(=O)c1ccc2c(c1)n(C)c(=O)c(=O)n2C (configuration not stated)	ANO1 block 25 | TMEM16A reconf inactive | TMEM16A Ca cntr inactive | YFP-HEK293 quench inactive | ClC-1 inh inactive
Cc1ccc(S(=O)(=O)NCc2ccncc2)cc1	none
COc1cccc(C(=O)NC(=S)Nc2ccc3c4c(cccc24)CC3)c1	none | TMEM16A reconf inactive | TMEM16A Ca cntr inactive | YFP-HEK293 quench inactive | ClC-1 inh inactive
COc1ccc(NC(=O)c2csc(Cc3ccc(Cl)cc3)n2)cc1	ANO1 block 100 | TMEM16A reconf inactive | TMEM16A Ca cntr inactive | YFP-HEK293 quench inactive | ClC-1 inh inactive
Cc1ccc(S(=O)(=O)N2CCOCC2)cc1NC(=O)COC(=O)COc1ccccc1[N+](=O)[O-]	none (no result: VIM-2 inhibitor, IMP-1 inhibitor, CHT PAM, CHT inh, ANO1 block)
CC1CCCCC1NC(=O)C1CCN(S(=O)(=O)c2ccc(-n3cnnn3)cc2)CC1 (configuration not stated)	none
COC(=O)c1sc(NC(=O)C2CCCO2)c(C(=O)OC)c1C (configuration not stated)	ANO1 block 25 | TMEM16A reconf inactive | TMEM16A Ca cntr inactive | YFP-HEK293 quench inactive | ClC-1 inh inactive
COc1c(C)cc(Br)cc1C(=O)Nc1ccc(Cc2ccncc2)cc1	ANO1 block 100 | TMEM16A reconf inactive | TMEM16A Ca cntr inactive | YFP-HEK293 quench inactive | ClC-1 inh inactive
COc1ccccc1-n1c(SCc2cc(=O)oc3cc(O)ccc23)nc2ccccc2c1=O	none
O=C(O)CC1=C(O)C(=O)N(c2ccccc2)C1c1ccc(Cl)cc1 (configuration not stated)	none
CC(=O)Nc1nnc(-c2ccc3c(c2)CCCC3)o1	none
N=c1c(C(=O)NCC2CCCO2)cc2c(=O)n3ccccc3nc2n1C1CCCC1 (configuration not stated)	none
CC(=O)COC(=O)CCc1nc2ccccc2[nH]c1=O	none
NC(=O)c1ccc(Br)c(S(=O)(=O)N2CCCCC2)c1	none
CN(Cc1ccco1)S(=O)(=O)c1nnc(NC(=O)c2cccc(Cl)c2)s1	ANO1 block 25 | TMEM16A reconf 26% | TMEM16A Ca cntr inactive | YFP-HEK293 quench inactive | ClC-1 inh inactive
COC(=O)c1cc(C(=O)OCC(=O)Nc2ccc(N3CCOCC3)cc2)cc([N+](=O)[O-])c1	none (no result: VIM-2 inhibitor, IMP-1 inhibitor, CHT PAM, CHT inh, ANO1 block)
CC(=O)c1cccc(NC(=O)CSc2nc3ccccc3c(=O)n2CCCN2CCOCC2)c1	none (no result: VIM-2 inhibitor, IMP-1 inhibitor, CHT PAM, CHT inh, ANO1 block)
Cc1ccc(-c2csc(NC(=O)CSc3nc(C)cc(=O)[nH]3)n2)cc1	none (no result: TMEM16A act)
Cc1ccc(OCC(=O)Nc2ccncc2)c(C)c1	ANO1 block 25 | TMEM16A reconf inactive | TMEM16A Ca cntr inactive | YFP-HEK293 quench inactive | ClC-1 inh inactive
COc1ccccc1C(CC(=O)c1ccccc1)CC(=O)c1ccccc1	ANO1 block 100 | TMEM16A reconf inactive | TMEM16A Ca cntr inactive | YFP-HEK293 quench inactive | ClC-1 inh inactive
O=C(NC12CC3CC(CC(C3)C1)C2)c1ccc([N+](=O)[O-])cc1	none
CCOC(=O)c1ccc(Oc2cn[nH]c2-c2ccc(O)cc2O)cc1	ANO1 block 25 | TMEM16A reconf 43% | TMEM16A Ca cntr inactive | YFP-HEK293 quench inactive | ClC-1 inh inactive
COc1ccc(CCN2CC(C(=O)N3CCC(O)(c4ccccc4)CC3)CCC2=O)cc1 (configuration not stated)	none
O=C(CNC(=O)c1cccs1)Nc1ccc(N2CCOCC2)cc1	none (no result: VIM-2 inhibitor, IMP-1 inhibitor, CHT PAM, CHT inh, ANO1 block)
O=C(OCc1ccccc1Cl)c1cccnc1Cl	none
O=C(COc1ccc2ccccc2c1)Nc1ccc(Br)cc1C(=O)O	ANO1 block 100 | TMEM16A reconf 42% | TMEM16A Ca cntr inactive | YFP-HEK293 quench inactive | ClC-1 inh inactive
O=C(COc1ccccc1Cl)Nc1ccc2c(c1)C(=O)NC2=O	none
CC(C)(C)C(=O)COC(=O)CCc1nc2ccccc2[nH]c1=O	ANO1 block 25 | TMEM16A reconf inactive | TMEM16A Ca cntr inactive | YFP-HEK293 quench inactive | ClC-1 inh inactive

Compound activity: PubChem BioAssay, several laboratories
